SIAE primary: blocks human sialic acid acetylesterase. hit rate 0.69% among 370,000. Q9HAT2. inhibition, % at 9.66 µM. SIAE FP-Rh probe binding, fluorescence polarization;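 active means inhibition above a cutoff: mean of compounds within the control limits plus 3 SD of those, cut at about 17% in these data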;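 further: 0% = plate median of compound wells and 100% = probe without SIAE protein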
Target sequence (Q9HAT2 whole entry, looked up): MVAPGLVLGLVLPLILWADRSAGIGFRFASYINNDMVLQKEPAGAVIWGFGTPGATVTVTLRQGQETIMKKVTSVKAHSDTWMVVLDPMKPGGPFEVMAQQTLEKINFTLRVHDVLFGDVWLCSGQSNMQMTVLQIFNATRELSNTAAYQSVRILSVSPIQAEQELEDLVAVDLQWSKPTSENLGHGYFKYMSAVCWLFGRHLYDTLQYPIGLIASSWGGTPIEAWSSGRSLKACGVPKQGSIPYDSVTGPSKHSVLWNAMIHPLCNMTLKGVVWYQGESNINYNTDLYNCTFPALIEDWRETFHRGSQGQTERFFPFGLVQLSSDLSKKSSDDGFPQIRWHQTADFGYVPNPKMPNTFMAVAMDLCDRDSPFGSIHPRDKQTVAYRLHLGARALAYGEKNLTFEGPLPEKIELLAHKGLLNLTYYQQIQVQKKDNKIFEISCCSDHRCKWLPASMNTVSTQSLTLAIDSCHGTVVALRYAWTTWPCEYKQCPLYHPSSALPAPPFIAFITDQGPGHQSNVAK
TDP2 inh: TDP2 (human) inhibition, absorbance primary screen. O95551. recombinant TDP2, T5PNP hydrolysis, p-nitrophenol absorbance 415 nm. inhibition, % at 12.8 µM. hit rate 0.34% among 370,000;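 active means inhibition above the mean of all tested compounds plus 3 SD, set per campaign, cut at about 25% in these data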;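 further: 0% = DMSO with enzyme and 100% = buffer with substrate but no TDP2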
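Assay system: Recombinant human TDP2 | Quantity: 120 nM TDP2 per well | Incubation: 2 h at 37 °C | Signal: Epi absorbance | Evaluation: Percent inhibition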
TCR-CD3 inh: human TCR-CD3 binding inhibition; hit rate 0.37% among 360,000; inhibition, % at 9.4 µM; TAMRA-labeled TCR probe fluorescence, biochemical; AID 651800; in the data active means inhibition above about 19%;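 further: recombinant mutant TCR 2C K166C tagged with TAMRA read by polarization; 0% = receptor in buffer alone and 100% = receptor with positive control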
Apaf1 inhib: human Apaf-1 inhibition; hit rate 0.71% among 330,000; inhibition, % at 20 µM; AID 489030; reconstituted apoptosome caspase-3 activity, DEVD-Rh110 fluorescence; O14727; active means inhibition of at least 40% at 20 µM;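 further: plate controls were DMSO wells for no effect and DEVD-CHO caspase inhibitor wells for full effect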
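Material: cell-free apoptosome with Apaf-1, procaspase-3 and caspase-9; Buffer or medium: Hepes pH 7.5 with detergent and BSA; Reagent: cytochrome c trigger plus (Z-DEVD)2-Rh110 caspase-3 substrate; Times: compound with Apaf-1, dATP, procaspase-3 30 min, then 50 min reaction, room temperature; Technique: Rh110 fluorescence intensity.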
GSTO1 counter: blocks human GSTO1 in RBBP9 counter-screen | P78417 | recombinant GSTO1, activity-based probe fluorescence polarization | inhibition, % at 5.96 µM | hit rate 1.1% among 300,000 | AID 1974;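 active means inhibition above the campaign mean inhibition plus 3 SD, cut at about 35% in these data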;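 further: 0% = GSTO1-1 with DMSO and 100% = wells lacking GSTO1-1 enzyme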
Target sequence (P78417 whole entry, looked up): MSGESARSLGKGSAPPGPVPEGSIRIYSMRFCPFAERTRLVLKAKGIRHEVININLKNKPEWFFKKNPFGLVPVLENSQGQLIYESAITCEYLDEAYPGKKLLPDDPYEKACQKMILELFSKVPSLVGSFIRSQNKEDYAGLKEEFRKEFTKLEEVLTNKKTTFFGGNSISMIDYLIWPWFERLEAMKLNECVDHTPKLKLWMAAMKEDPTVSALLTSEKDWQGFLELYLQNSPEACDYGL
PAD4 FP inh: inhibitors of human PAD4 | AID 485272 | inhibition, % at 6.36 µM | recombinant PAD4, RCA probe fluorescence polarization | hit rate 0.41% among 330,000 | Q9UM07;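 active means percent inhibition above a cutoff equal to the mean of all tested compounds plus 3 SD, cut at about 15% in these data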;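 further: 0% = PAD4 with RCA probe and DMSO and 100% = probe without PAD4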
GSTO1 confirm: GSTO1 (human) inhibition, confirmation; inhibition, % at 5.96 µM; recombinant GSTO1, probe fluorescence polarization; hit rate 54% among 2,400; shares compounds with GSTO1 counter;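 active means inhibition above the primary screen's cutoff, its mean inhibition plus 3 SD, cut at about 35% in these data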;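 further: loss of polarization as inhibitors block binding of rhodamine sulfonate ester activity probe; 0% = GSTO1 with DMSO and 100% = wells lacking GSTO1 enzyme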
GSTO1 recomb ABPP: blocks recombinant human glutathione S-transferase omega 1; shares compounds with GSTO1 counter; recombinant GSTO1, gel ABPP SE-Rh probe fluorescence; inhibition, % at 1 µM; hit rate 30% among 130; AID 463110;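 active means inhibition of the enzyme GSTO1 above about 75%, limit read from the data; inactive means inhibition below that limit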
Numbers without * were called inactive; / = not tested or not shown; + = active, no number. Rows were chosen to be rich in hits. Some 2.4% of all compounds tested hit in one or more screens of this group.

SMILES | SIAE primary | TDP2 inh | TCR-CD3 inh | Apaf1 inhib | GSTO1 counter | PAD4 FP inh | GSTO1 confirm | others
Cc1cccc(NC(=S)NNC(=O)CC(C)O)c1C (stereo not drawn) | 4.3 | 5.5 | 2.6 | -7.5 | -9.1 | -3.8 | /
[O-][N+]1=c2ccc(Nc3ccccc3)cc2=NC12CCCCC2 | 4.2 | 4.1 | 9.6 | / | 57.9* | 5.7 | 34.9*
COc1ccccc1NS(=O)(=O)c1ccc2nc(CCl)[nH]c2c1 | 10.2 | -8.7 | 3.8 | 1.1 | 85.1* | 2.2 | 91.0* | GSTO1 recomb ABPP=68.0
Cc1ccc(N=c2ssnc2Cl)cc1 | 1.7 | 0.0 | 3.0 | 6.3 | 2.5 | 1.6 | /
Cc1ccc2oc(=O)c(/C=C(\O)c3cccs3)nc2c1 | 10.3 | 18.0 | 5.3 | -21.2 | 39.6* | 0.9 | 7.0
O=C(NN=Cc1ccc(F)cc1)c1ccccc1NS(=O)(=O)c1cccs1 | 1.1 | 5.6 | 0.5 | 0.3 | / | -2.3 | /
Cc1ccc(Cl)cc1NS(=O)(=O)Cc1ccccc1 | 3.2 | 16.5 | -11.3 | -10.5 | 3.0 | -7.1 | /
CC(=O)CSc1ccc(-c2nc3cc(C)c(C)cc3[nH]2)cn1 | -1.3 | 1.7 | 1.0 | 22.5 | 1.8 | 1.2 | /
O=C(COC(=O)c1cc(Br)ccc1O)Nc1cc(S(=O)(=O)N2CCCC2)ccc1Cl | -27.1 | 3.6 | -8.3 | / | / | / | /
CC(=O)Oc1cc2cccc(OC(C)=O)c(=O)c2c(OC(C)=O)c1OC(C)=O | / | / | / | 0.6 | 67.0* | -3.8 | 54.7*
CCOC(=O)C(Cc1ccc(O)cc1)NC(=O)CCc1c[nH]c2ccccc12 (stereo not drawn) | 4.7 | 2.4 | 7.6 | -0.7 | 38.1* | -1.7 | 4.7
CCC(C(=O)OCC(=O)Nc1ccc(Cl)c(S(=O)(=O)N(C)C)c1)c1ccccc1 (stereo not drawn) | -8.4 | -14.9 | 1.4 | 6.4 | 65.3* | -4.7 | -1.7
COC/C=C/C1=CC2=CC(=O)C(C)(OC(=O)c3cnc4ccccc4n3)C(=O)C2=CN1CCc1c[nH]c2ccccc12 (stereo not drawn) | / | / | / | 23.0 | 45.4* | 0.1 | 5.7
CC(CCc1ccccc1)NC(=O)CN1CCN(c2ccc(O)cc2)CC1 (stereo not drawn) | 2.7 | -18.8 | 0.0 | 5.6 | 38.1* | -3.0 | 7.5
COc1cc(CNc2ccc(N3CCCC3)cc2)cc(Cl)c1OC | 12.1 | 13.0 | 2.9 | 34.1 | 59.0* | -10.3 | 56.5*
CCOC(=O)C(/C(C)=N/NC(=O)C1CC1c1ccccc1)C(C)C (stereo not drawn) | 4.0 | -2.9 | 8.7 | 4.2 | -0.2 | -2.3 | /
Cc1ccc(/C=C/C(=O)OCC(=O)c2ccc3c(c2)NC(=O)CO3)o1 | -0.6 | -7.9 | 4.7 | 2.6 | / | 2.0 | /
CCC(SC1=NCCS1)C(=O)Nc1nnc(-c2ccccc2OC)s1 (stereo not drawn) | -29.5 | 1.8 | -0.8 | 17.0 | 59.5* | 10.6 | 60.6*
CC(C)(C)C(=O)NC(c1ccccc1)c1c(O)ccc2ccccc12 (stereo not drawn) | -0.7 | -3.4 | 2.6 | 18.6 | 52.7* | -4.5 | 6.2
C#CCOCCOCCOCCNc1nc(N2CCN(C(=O)[C@H]([C@@H](C)CC)n3cc([C@@H](N)CC(C)C)nn3)CC2)nc(N2CCN(C(=O)[C@H](Cc3cc4ccccc4[nH]3)n3cc([C@@H](N)C(C)CC)nn3)CC2)n1 (stereo partly drawn) | / | / | / | 29.9 | / | / | /
COc1cccc(NC(=O)C2=COCCO2)c1 | -1.0 | -3.8 | -3.0 | -3.6 | -0.2 | -3.0 | /
O=C1N=c2ccc(Br)cc2=C1c1sc(=S)n(NS(=O)(=O)c2ccccc2)c1O | 11.5 | 1.5 | 12.8 | 2.2 | 14.3 | -3.8 | /
Cn1c(C(=O)O)c(CC(=O)N2CCC(Cc3ccccc3)CC2)c2ccccc21 | -0.5 | 4.2 | -4.4 | 8.9 | 41.8* | -3.1 | 8.5
CC(C)(c1ccccc1)c1ccc(OCC2CO2)cc1 (stereo not drawn) | -1.1 | 14.2 | 5.8 | 13.2 | 94.5* | 2.9 | 90.7* | GSTO1 recomb ABPP=63.0
CCOc1ccc(-c2nc(CCl)cs2)cc1 | 6.9 | -7.4 | 1.1 | -1.1 | 79.3* | -1.4 | 92.5* | GSTO1 recomb ABPP=69.0
SMILES | SIAE primary | TDP2 inh | TCR-CD3 inh | Apaf1 inhib | GSTO1 counter | PAD4 FP inh | GSTO1 confirm | others
Cc1c(-n2c(O)c(C3=c4ccccc4=NC3=O)sc2=S)c(=O)n(-c2ccccc2)n1C | -1.9 | 1.8 | 6.8 | -8.2 | 4.0 | -2.6 | /
Cc1ccc(S(=O)(=O)N2CCN(C(=O)CCC(=O)NCCc3ccc(F)cc3)CC2)cc1 | 0.3 | -8.6 | 2.9 | -0.2 | -0.2 | -2.3 | /
Cc1ccc(C(=O)N/N=C\c2ccc(Br)o2)o1 | 0.5 | -1.9 | 1.3 | -16.4 | -1.7 | -1.7 | /
Cc1c(NC(=O)Nc2ccccc2[N+](=O)[O-])c(=O)n(-c2ccccc2)n1C | 2.6 | 5.7 | 6.7 | 2.6 | 2.6 | -3.4 | /
O=C(O)CC(=O)NC12CC3CC(CC(C3)C1)C2 | 0.4 | -3.6 | 3.2 | 6.3 | 3.4 | 2.5 | /
CNCc1ccccc1Sc1ccc(O)c(O)c1 | 10.3 | -1.3 | 10.9 | / | 73.8* | -0.6 | 71.4*
Cc1ccc(-c2csc3nc4c5ccccc5c(NCCCN5CCOCC5)nn4c(=O)c23)cc1 | / | / | / | 13.0 | -2.8 | 1.5 | /
CCN(CC)c1ccc2c(-c3ccc(S(=O)(=O)O)cc3S(=O)(=O)[O-])c3ccc(=[N+](CC)CC)cc-3oc2c1 | / | / | / | -5.2 | 197.6* | / | +
C=CCN(CC(=O)NC1CC1)S(=O)(=O)c1cccc(C(F)(F)F)c1 | 2.3 | -0.3 | -1.0 | 1.7 | / | -1.4 | /
C/C(=N\Nc1ccc(S(=O)(=O)Nc2ccccc2)cc1[N+](=O)[O-])c1ccc(N2CCOCC2)cc1 | 3.2 | 0.0 | 0.3 | -5.7 | -8.3 | -3.0 | /
O=C(C1=C(c2ccccc2)C(=O)c2ccccc2C1=O)c1ccccc1 | 5.8 | -5.8 | -4.2 | / | / | / | /
CNS(=O)(=O)c1cccc(C(=O)OCC(=O)NC(C)CCc2ccccc2)c1 (stereo not drawn) | -4.0 | -9.0 | -9.1 | -1.0 | 6.8 | 7.1 | /
CC(CCc1ccccc1)NC(=O)COC(=O)c1cc(NS(=O)(=O)c2ccc(Cl)c([N+](=O)[O-])c2)ccc1O (stereo not drawn) | -16.6 | -8.2 | 8.6 | 15.8 | 43.0* | -4.2 | 48.8*
Cc1ccc2nc(N3CCN(CCO)CC3)nc(-c3ccccc3)c2c1 | 15.6 | 2.0 | -1.5 | 9.7 | 42.9* | 1.2 | 24.7
COc1ccc(CCNC(=O)c2ccc3nc(-c4ccco4)c(-c4ccco4)nc3c2)cc1OC | / | / | / | 55.5* | 38.9* | -13.2 | 14.2
O=[N+]([O-])c1cc(Br)cc(C=Nc2ccc3c(c2)OCO3)c1O | -15.8 | -2.0 | 8.3 | 4.3 | 42.6* | -1.3 | 38.1*
Cc1ccc(N(CCC#N)C(=O)CCl)cc1C | 0.0 | 5.9 | -0.1 | -7.8 | 93.4* | 9.3 | 90.1* | GSTO1 recomb ABPP=18.0
